Screens (PubChem)
Myeloid diff MLP – induction of myeloid progenitor differentiation, primary screen, cell-based, flow cytometry, MLPCN library; ER-HoxA9 myeloid progenitors, lysozyme-GFP differentiation; calls only at 10 µM; 360,000 tested, 1% active; AID 624256, 2012;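 active = normalized GFP-positive differentiation at or above the plate's own cutoff, the solvent-only control mean plus 3 SD; inconclusive = no clear call, values can overlap the other calls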;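 also: cells exposed to compound for four days before flow analysis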
GAA850 FXN act – FXN promoter activators, primary screen, cell-based, luciferase luminescence, HEK293 lucGAA850 | HEK293 lucGAA850 FXN promoter luciferase reporter, 24 h; percent of 10 µM SAHA response | activation, % at 6 µM | 360,000 tested, 0.56% active;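 active = activation above the average of all compounds screened plus 3 SD, cutoff fixed separately per campaign, cut at about 7.5% in these data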
NR2E3 ag-1 – inhibitors of NR2E3-RetCOR corepressor binding, primary screen, NR2E3 agonist project, biochemical, TR-FRET, GST-NR2E3, biotin-RetCOR. Photoreceptor-specific nuclear receptor (Homo sapiens), Q9Y5X4. 1536-well. inhibition of corepressor binding, % at 4.78 µM. 320,000 tested, 0.12% active;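 active = percent inhibition above the cutoff of mean plus 3 SD of all tested compounds, set per screening campaign, cut at about 20% in these data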
Target sequence (Q9Y5X4 whole entry, looked up): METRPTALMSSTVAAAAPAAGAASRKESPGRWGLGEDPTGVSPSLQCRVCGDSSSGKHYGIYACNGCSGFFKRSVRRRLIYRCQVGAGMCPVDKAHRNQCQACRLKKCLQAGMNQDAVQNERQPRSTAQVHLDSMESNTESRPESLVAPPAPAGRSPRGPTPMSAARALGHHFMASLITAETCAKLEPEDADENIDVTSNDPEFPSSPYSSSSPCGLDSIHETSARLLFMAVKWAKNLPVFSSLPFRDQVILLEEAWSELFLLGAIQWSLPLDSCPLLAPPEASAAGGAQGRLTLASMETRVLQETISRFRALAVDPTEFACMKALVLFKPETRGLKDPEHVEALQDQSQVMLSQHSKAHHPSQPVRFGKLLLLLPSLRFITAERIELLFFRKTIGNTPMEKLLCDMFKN
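Test system: GST-NR2E3 and biotin-RetCOR proteins | Quantity: 1.35 nM GST-tagged NR2E3 final | Medium: Tris pH 7.5 | Also added: 7 nM biotin-RetCOR | Dosing: Compound at 4.8 µM, single dose | Timing: 5 h at 4 °C | Detection: Time-resolved FRET | Read-out basis: Percent inhibition | Benchmarks: Biotin wells as high control, 0.6% DMSO wells as low control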
NR2E3 ag-2 – NR2E3 agonists in two-hybrid cells, primary screen, cell-based, luminescence, CHO-S, Gal4-NCOR/VP16-NR2E3; Photoreceptor-specific nuclear receptor (Homo sapiens), Q9Y5X4; luciferase; inhibition of corepressor binding, % at 3.98 µM; 360,000 tested, 0.35% active; AID 602229, 2012;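 active = inhibition above the mean of all tested compounds plus 3 SD, cut at about 70% in these data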;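 also: higher means lower luciferase signal from less NR2E3 corepressor binding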
T cell modulator – modulators of CD8 T cell-vesicle binding, primary screen, mouse 2C CD8+ T cells, flow cytometry. 330,000 tested, 0.068% active. response (vesicle binding), % at 7 µM. AID 2052, 2009. 2C CD8+ T cell-vesicle binding; hits give low values;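 active = response, share of CD8 T cells binding vesicles, and their 90th percentile fluorescence all below set limits, cut at about 80% in these data, passing the limit was not always enough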;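 also: values below 100% mean blocked vesicle binding to the CD8+ T cells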
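Material: 2C TCR transgenic mouse naive CD8+ T cells, MACS-purified. Also added: QL9-charged Drosophila Ld/ICAM-1/B7-1 vesicles. Timing: binding 1.5 h at 37 °C. Measured by: high-throughput flow cytometry with anti-B7-1 and anti-CD8 staining. Read-out: percent CD8+ FL2 mean versus row control. Controls: Unloaded micro-vesicles (low), QL9 vesicles with 0.7% DMSO (high).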
Of the large screens only hits and unclear results are named; the others gave an inactive call; ! = a repeat was not active. Only some compounds are listed: those with a hit (about 2% of all), similar ones and a draw of the others.

COc1ccc(S(=O)(=O)NC(=O)C2(C)CCN2C(=O)CCc2ccc(Cl)cc2Cl)cc1 (stereo not given)	none (no result: NR2E3 ag-1, T cell modulator)
Fc1ccc(CSc2nc3ccccc3[nH]2)cc1	none
CC(C)COC(=O)NCCCOC(=O)Nc1ccccc1	none
CC(=O)c1ccc(NC(=O)CSc2ccc(-c3ccc(-n4cccn4)cc3)nn2)cc1	none
Cc1cccc(-n2ncc3c(N(CCO)CCO)ncnc32)c1	none
CCN(CC)CCn1c(=O)n(-c2ccc(Cl)cc2)c(=O)c2c3c(sc21)CN(C)CC3	Myeloid diff MLP active
O=C1/C(=C\c2ccc(Cl)cc2)CCC1CNc1ccc(Cl)cc1 (stereo not given)	Myeloid diff MLP active (no result: NR2E3 ag-1, T cell modulator)
CCOc1ccc(C2C3=C(CC(C)(C)CC3=O)N(CCCOC)C3=C2C(=O)CC(C)(C)C3)cc1OC	none (no result: NR2E3 ag-1, T cell modulator)
O=C(O)CSCC(=O)Nc1ccc(-c2nc3ccccc3s2)cc1	none
CC1CC(NC(=O)c2c(O)nc3sccn3c2=O)CC(C)(C)C1 (stereo not given)	Myeloid diff MLP active
O=C(CSc1ccccc1)N1CCN(S(=O)(=O)c2ccccc2F)CC1	Myeloid diff MLP active
CC1(C)NC(=O)N(CCC(=O)Nc2cc(C(F)(F)F)ccc2Cl)C1=O	none (no result: NR2E3 ag-1)
Nc1c(C(=O)N2CCCCC2)sc2nc3c(cc12)CCCC3	none
CSc1cccc(N2CC(C(=O)N(Cc3nnc(-c4ccccc4Cl)o3)C3CC3)CC2=O)c1 (stereo not given)	Myeloid diff MLP active
C[C@@H]1ON(C)[C@H]2C[C@H]3c4[nH]c5ccccc5c4CCN3C[C@@H]12	Myeloid diff MLP active (no result: NR2E3 ag-1, T cell modulator)
CC(C)=CC(=O)Nc1nc2ccc([N+](=O)[O-])cc2s1	Myeloid diff MLP active (no result: NR2E3 ag-1, T cell modulator)
CN1C(=O)N(c2ccccc2)C(Nc2nncs2)C1(C)C (stereo not given)	Myeloid diff MLP active
CC(=O)Nc1ccccc1OCC(=O)N(Cc1ccccc1)C(C)C	Myeloid diff MLP active
COc1ccc(O)c(CN2CCCC(N3CCN(c4ccc(F)cc4)CC3)C2)c1 (stereo not given)	none
Cc1nn(-c2ccccc2)c(N2CCCC2)c1/C=N/NC(=O)c1cccc(S(=O)(=O)Nc2ccc(Cl)cc2)c1	Myeloid diff MLP active
O=C(Nc1ccccc1)c1cc(C2COCCN2C(=O)CCCc2ccccc2)on1 (stereo not given)	none (no result: NR2E3 ag-1, T cell modulator)
C[C@@]12C(=O)N(c3cccc(F)c3)C(=O)N1[C@H](c1ccc(F)cc1)[C@@H]1C(=O)N(C3CCCCC3)C(=O)[C@@H]12	GAA850 FXN act 14
O=C(Oc1ccc(-c2nnco2)cc1)N1CCCCC1	T cell modulator 75.6
CNC(=O)c1cc(C(=O)c2ccc(F)cc2C(F)(F)F)c[nH]1	T cell modulator 0.0
Cc1ccccc1S(=O)(=O)NC(=O)C1(C)CCN1C(=O)Cc1ccc(C(C)(C)C)cc1 (stereo not given)	none (no result: NR2E3 ag-1, T cell modulator)
CC(C)[C@H](CO)Nc1nc(Nc2ccc(Cl)c(C(=O)O)c2)c2ncn(C(C)C)c2n1	none
CCn1c(SCC(=O)c2c[nH]c3ccccc23)nnc1-c1cccs1	Myeloid diff MLP active
CC1=Nc2cccc3cccc(c23)N1	Myeloid diff MLP active
COc1ccc(N2CCN(C(=O)c3cn(CC4CCCCC4)nn3)CC2)cc1	none
COc1ccc(C2=NN(C(=O)c3ccco3)C(c3ccco3)C2)cc1OC (stereo not given)	none
COc1ccc(CCN(C)C(=O)c2cc(S(=O)(=O)N3CCCCC3)ccc2Cl)cc1OC	none
N#Cc1c(C(F)(F)F)cc(-c2ccc(Cl)c(Cl)c2)nc1SCCN1CCOCC1	none
CCOC(=O)C1=C(Cc2ccc(F)cc2)C(=O)c2ccccc2C1=O	Myeloid diff MLP active
Cc1cc(C)cc(OCC(=O)O/N=C(\N)c2cccnc2)c1	none (no result: NR2E3 ag-1, T cell modulator)
CC1(c2cccc(Br)c2)NC(=O)NC1=O (stereo not given)	none
NC(N)=N/N=C/c1ccc(OS(=O)(=O)c2ccccc2)cc1	none
CCCCN(CC)c1nc(-c2ccncc2)nc2ccccc12	none
CCCc1nc2ccc(Cl)cn2c1Cc1ccsc1	none (no result: GAA850 FXN act, NR2E3 ag-1, T cell modulator)
C[C@@H](c1ccccc1)N1C[C@H](COCc2ccccc2)Oc2cc(N3CC[C@@H](O)C3)ccc2S1(=O)=O	Myeloid diff MLP active (no result: GAA850 FXN act, NR2E3 ag-1, T cell modulator)
CN(C)/C=C1\C=C2C(=O)c3ccccc3N2C1=O	Myeloid diff MLP active
COc1ccccc1CN1C(=O)CN(C2CCCC2)C(=O)C1c1ccc(F)cc1 (stereo not given)	Myeloid diff MLP active
COc1ccc(OC)c(C(=O)N2CCC(n3nccc3NC(=O)CC(C)C)CC2)c1	none
CC(C)Oc1ccc(S(=O)(=O)N2CCCCC2)cc1NC(=O)CN1C(=O)NC(C)(c2ccccc2)C1=O (stereo not given)	none
CCCCCCCCN1C(=O)[C@H](CC(=O)N2CCCC2)C[C@@]2(C(=O)OC)CCCCC=C12	Myeloid diff MLP inconclusive (no result: GAA850 FXN act, NR2E3 ag-1, T cell modulator)
CCc1cc(C(=O)NC2CCCc3c2cnn3-c2ccc(F)cc2F)no1 (stereo not given)	none (no result: NR2E3 ag-1, T cell modulator)
COc1ccc(Cc2nnc(NC(=O)CS(=O)(=O)c3ccccc3)s2)cc1OC	none
COc1cccc(C(=O)N2CCC2(C)C(=O)O)c1 (stereo not given)	none (no result: NR2E3 ag-1, T cell modulator)
O=C(C1CCC(=O)N(C2CCCC2)C1)N1CCC(Oc2cccc(F)c2)CC1 (stereo not given)	Myeloid diff MLP active
COc1cc(C(=O)OCC(=O)Nc2ccccc2)cc2c1OCCO2	none (no result: NR2E3 ag-1, T cell modulator)
CCN(Cc1ccccc1)C(=O)C1CCN(Cc2ccc(SC)cc2)CC1	none
Cc1cc(N2CCN(C(=O)c3ccco3)CC2)n2nc(-c3cccc(F)c3)cc2n1	Myeloid diff MLP active
COc1ccc(/C=C/C(=O)c2ccc(O)cc2)cc1CN1CCOCC1	Myeloid diff MLP active
COc1ccc(OC)c(-c2cc(C(=O)Nc3c(C)nn(Cc4ccccc4C)c3C)no2)c1	Myeloid diff MLP active
CCc1nc2c(OCc3ccc(OC(F)F)cc3)cccn2c1N(C)C(=O)c1ccc(OC)cc1	none (no result: NR2E3 ag-1, T cell modulator)
CCOC(=O)c1sc2cc([N+](=O)[O-])cc(SCC(C)C)c2c1N	Myeloid diff MLP active
CCOC(=O)C1(C)CCCN1C(=O)c1ccc(Cl)nc1 (stereo not given)	none (no result: NR2E3 ag-1, T cell modulator)
Cc1ccc(C)c(NC(=O)COC(=O)CCC(=O)c2cccs2)c1	Myeloid diff MLP active
CC(Cc1c[nH]c2ccccc12)NC(=O)OCCCl (stereo not given)	Myeloid diff MLP active
COC(=O)C(Cc1c[nH]c2ccccc12)NC(C)=O (stereo not given)	none
